Screening results: PubChem BioAssay, several laboratories
Autophagy mod = alters autophagy in cells | actives 0.98% (n = 190,000) | MEF GFP-LC3 puncta imaging; test concentration mostly 10 µM | AID 463193 | calls only at 10 µM (by protocol);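 active = percentage of spot-positive cells more than 3 SD above its plate mean, without a fluorescence outlier flag or 80% toxicity; inconclusive = no clear call, values can overlap the other calls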;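 note: spot-positive cell cutoff set from DMSO-treated cells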
MT stabilizer = microtubule stabilizers in HeLa cells. AID 2205. % tubulin-high responders, % at 10 µM. actives 0.83% (n = 200,000). HeLa tubulin immunostaining HCS, 24 h; share of cells brighter than vehicle mean+2SD;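 active = plate Z-score above 3 for both tubulin-high and condensed-nucleus cell shares, with cell loss under 80%, at 10 µM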;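 note: anti alpha tubulin signal scored within the nucleus-defined area of each cell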
b-catenin transl = beta-catenin nuclear translocation modulation; nuclear translocation activity, % at 5 µM; actives 0.3% (n = 190,000); HeLa beta-catenin nuclear translocation, immunofluorescence imaging;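 active = nuclear translocation activity above 50% at 5 µM, with a well cell count of 50 or more; inconclusive = wells under 50 cells across six images, flagged as toxic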;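 note: per-cell ratio of nuclear to cytoplasmic median beta-catenin stain intensity; plate controls were DMSO negative control for no effect and GSK-3 inhibitor IX positive control for full effect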
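Test system: HeLa cells, endogenous beta-catenin; Compound: single 5 µM dose plus 0.02–20 µM confirmation series; Times: compound exposure 24 h at 37°C; Signal: fluorescence imaging of beta-catenin antibody stain plus DAPI; Read-out: % activation, nuclear-to-cytoplasmic median beta-catenin signal ratio per cell.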
Dynein cargo inh = dynein cargo transport inhibition. actives 0.47% (n = 220,000). z-score, hits read low. 3617.4 mouse cells, GR-EGFP nuclear translocation imaging; test concentration mostly 20 µM; stimulated with dexamethasone, 1 µM; active compounds read low;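 active = plate z-score of nuclear minus cytoplasmic receptor signal below a set negative limit, without overly bright fluorescence or cell loss, cut at about -3.5 in these data, passing the limit was not always enough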;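 note: z-score of nuclear minus cytoplasmic ring GR-EGFP intensity difference per well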
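Buffer or medium: tet-free, stripped-serum medium; reagent: dexamethasone at 1.0 µM final, 30 min; incubation: 48 h induction, 1 h compound, 30 min dex at 37 °C; measured by: formaldehyde fixation, Hoechst nuclear stain, 10x automated fluorescence imaging; read-out: nuclear-to-cytoplasmic GR-EGFP distribution per well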
CHOP inh = CHOP inhibition in unfolded protein response | AID 2732 | actives 3.8% (n = 220,000) | CHO-K1 CHOP-promoter luciferase, tunicamycin-induced, 15-18 h | inhibition, % at 10 µM;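 active = compounds that reduced the stress-induced luciferase reporter signal by more than about 70% of percent inhibition, limit read from the data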;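 note: 0% = tunicamycin plus vehicle and 100% = wells without tunicamycin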
Lmaj promast = inhibitors of Leishmania major promastigote growth; Leishmania major promastigotes, resazurin fluorescence viability; actives 9% (n = 200,000); inhibition, % at 10 µM; AID 1063; in the data active = inhibition above about 50%;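 note: promastigotes grown with compound for 44 hours at 28 °C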
* hit, by the source's call; i = inactive; ? = inconclusive; · = no result shown; + = active, no number. An excerpt weighted towards active compounds, which were near 12% of everything screened.

SMILES	Autophagy mod	MT stabilizer	b-catenin transl	Dynein cargo inh	CHOP inh	Lmaj promast
O=C(c1cc2nc(-c3ccccc3)cc(-c3ccccc3)n2n1)N1CCCC1	i	2	-1	0.34	22	42
COCCNc1nc(-c2ccc(OC)cc2)c(-c2ccc(OC)cc2)s1	i	2	-2	0.56	43	2
COc1ccc(-c2sc(NC(C)=O)nc2-c2ccccc2)cc1	i	2	-2	-0.68	12	66*
O=C(COc1ccccc1)N(Cc1ccco1)c1ccc(O)cc1	i	4	-3	0.42	26	-6
COc1ccc(NC(C)=O)cc1NC(=O)CSc1nc2ncccc2[nH]1	i	2	-4	0.77	-4	0
c1csc(-c2noc(COc3ccc4c(c3)CCCC4)n2)c1	i	2	·	0.81	49	-7
CSc1cc(/C=N/O)c(SC)s1	i	7	2	-0.43	33	7
CCOC(=O)N1CCN(C(=S)NC(=O)c2ccc(F)c(F)c2)CC1	i	2	0	-0.55	-27	-3
CC(=O)Nc1ccc(SCC(=O)c2cc(C)n(CC(F)(F)F)c2C)cc1	i	2	·	1.1	3	61*
CCc1ccc(CCC(=O)Nc2ncc(Cc3ccccc3Cl)s2)o1	i	12*	150*	0.21	24	-5
O=C(CC1(O)C(=O)N(C/C=C/c2ccccc2)c2ccccc21)c1ccccn1 (stereo unspecified)	+	4	2	-0.54	-5	9
Cc1cccc(N2CCN(C(=O)c3ccc(Cl)c(S(=O)(=O)N4CCc5ccccc5C4)c3)CC2)c1C	i	3	-2	0.37	56	99*
COc1cccc(-c2cc(C(=O)NCCCn3ccnc3)no2)c1	i	1	2	-0.52	33	96*
Cc1ccc(S(=O)(=O)N(C)Cc2nc(-c3ccc(Br)cc3)no2)cc1	i	2	·	-0.81	83*	-5
CC(N)=NCCCC[C@@H](N)C(=O)O	·	·	·	·	-28	·
Cc1c(C=O)c2ccccc2n1CC(=O)NCc1ccc2c(c1)OCO2	i	3	-2	-0.64	16	10
O=C(CN1CCN(c2ccc(F)cc2)CC1)Nc1ccccc1[N+](=O)[O-]	i	2	-1	-0.19	26	-4
CCOc1cc(/C=N\NC(=O)c2ccc(NC(=O)C(C)(C)C)cc2)ccc1OC(=O)c1ccc(C)cc1	i	9	-2	0.13	83*	-4
COc1ccc(OC2C(=O)N(Cc3ccc(F)cc3)C2c2ccc(OC)c(OC)c2)cc1 (stereo unspecified)	i	3	0	0.43	-27	6
CCCCCNc1nc(-c2ccccc2)nc(-n2ccnc2)n1	i	1	-1	0.11	72*	40
CCc1ccc(NC(=O)CCc2nc3cccnc3n2Cc2ccc(OC)cc2)cc1	i	1	·	0.2	92*	7
C/C=C/c1ccc(OCCCNC(C)CC)c(OC)c1 (stereo unspecified)	i	1	2	0.19	24	-3
Cc1cc(C)c2cccc(N)c2n1	i	3	-3	0.7	3	-5
O=C(CNS(=O)(=O)c1ccc(F)cc1)N1CCN(c2ccccc2)CC1	i	3	·	2.5	80*	-4
COc1cc(CN2CCC(CO)(CCOc3ccccc3)CC2)cc(OC)c1OC	i	·	1	-0.88	5	87*
Cc1cc(C)cc(NS(=O)(=O)c2cnc(Cl)c(Cl)c2)c1	i	3	-4	-1.2	38	82*
CCOC(=O)c1c(C)[nH]c(C(=O)OCCOc2ccccc2C)c1C	i	4	0	1.4	74*	-2
